Experiments:
MGC-803 = assay: Antiproliferative activity against human MGC-803 cells; format: functional, cell-based
MDA-MB-231 = assay: Antiproliferative activity against human MDA-MB-231 cells; format: functional, cell-based
A549 = assay: Antiproliferative activity against human A549 cells; format: functional, cell-based
[1] = Antitumor activity against patient-derived breast cancer cells xenografted in NOD/SCID mouse assessed as tumor growth inhibition at 15 mg/kg, ip administered once daily for 20 days; settings: Homo sapiens, Breast cancer cell line, 480 h, read-out: TGI
[2] = Toxicity in NOD/SCID mouse xenografted with patient-derived breast cancer cells assessed as change in body weight at 5 to 15 mg/kg, ip administered once daily for 20 days; settings: in vivo, 480 h
[3] = Metabolic stability in human liver microsomes assessed as half life at 0.1 uM preincubated for 10 mins followed by NADPH addition and measured upto 60 mins by LC-MS/MS analysis; format: ADME, Microsome; settings: time <=70 min
Summary of the method: (§1)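 Microsomes at 0.33 mg/mL in 0.1 M Tris pH 7.4 with 5 mM MgCl2; compound final 0.1 μM (0.01% DMSO, 0.005% BSA). Preincubated 10 min at 37 °C, then started with 1 mM NADPH. Sampled at 0, 7, 17, 30 and 60 min and quenched with cold methanol. Centrifuged, then analysed by LC-MS/MS.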

[4] = Metabolic stability in human liver microsomes assessed as clearance at 0.1 uM preincubated for 10 mins followed by NADPH addition and measured upto 60 mins by LC-MS/MS analysis; format: ADME, Microsome; settings: 1 h, time <=70 min; summary of the method: as §1

| Structure (SMILES) | IC50 (MGC-803) | IC50 (MDA-MB-231) | IC50 (A549) | inhibition in vivo at 15 mg/kg [1] | Activity [2] | half-life at 0.1 µM [3] | CLH [4] |
| --- | --- | --- | --- | --- | --- | --- | --- |
| COc1ccc2c(C(=O)Nc3ccc(-c4ccccc4)cc3)cc(-c3ccccc3)nc2c1 | 2.6 µM | 5.3 µM | 3 µM |  |  |  |  |
| Cn1cc(-c2ccn3c(CC(=O)Nc4ccc5c(c4)S(=O)(=O)C=C5)c(-c4ccccc4)nc3c2)cn1 | 0.7 µM | 1.4 µM | 0.8 µM |  |  |  |  |
| O=C(Cc1c(-c2ccccc2)nc2ccc(Br)cn12)Nc1ccc2c(c1)S(=O)(=O)C=C2 | 1.5 µM | 2 µM | 0.8 µM |  |  |  |  |
| Cc1ccc(-c2nc3ccccn3c2CC(=O)Nc2ccc3c(c2)S(=O)(=O)C=C3)cc1 | 2.7 µM | 4.1 µM | 5.5 µM |  |  |  |  |
| O=C(Cc1cnc2ccccn12)Nc1ccc2c(c1)S(=O)(=O)C=C2 | 22.5 µM | 20.2 µM | 23.4 µM |  |  |  |  |
| CCOC(=O)COc1ccc2c(C(=O)NCc3ccc(C4CCCCC4)cc3)cc(-c3ccccc3)nc2c1 | > 100 µM | > 100 µM | > 100 µM |  |  |  |  |
| COc1ccn2c(CC(=O)Nc3ccc4c(c3)S(=O)(=O)C=C4)c(-c3ccc(F)cc3)nc2c1 | 0.9 µM | 5.1 µM | 1.3 µM |  |  |  |  |
| COc1ccn2c(CC(=O)Nc3ccc4c(c3)S(=O)(=O)C=C4)c(-c3ccc([N+](=O)[O-])cc3)nc2c1 | 2.6 µM | 4.4 µM | 1.7 µM |  |  |  |  |
| COc1ccn2c(CC(=O)Nc3ccc4c(c3)S(=O)(=O)C=C4)c(-c3ccc(C(F)(F)F)cc3)nc2c1 | 0.4 µM | 0.7 µM | 0.4 µM |  |  | 4.4 min | 478 mL/min/g |
| COc1ccn2c(CC(=O)Nc3ccc4c(c3)S(=O)(=O)C=C4)c(-c3ccc4ccccc4c3)nc2c1 | 1.5 µM | 1.4 µM | 1 µM |  |  |  |  |
| Cc1ccc(-c2nc3ccc(C)cn3c2CC(=O)Nc2ccc3c(c2)S(=O)(=O)C=C3)cc1 | 1.8 µM | 2.1 µM | 0.9 µM |  |  |  |  |
| COc1ccc2nc(-c3ccccc3)c(CC(=O)Nc3ccc4c(c3)S(=O)(=O)C=C4)n2c1 | 1.7 µM | 2.1 µM | 1.2 µM |  |  |  |  |
| COc1ccc2c(C(=O)Nc3ccc(-c4cccs4)cc3)cc(-c3ccccc3)nc2c1 | 15 µM | 10.8 µM | 15 µM |  |  |  |  |
| O=C(Cc1c(-c2ccccc2)nc2cc(Br)ccn12)Nc1ccc2c(c1)S(=O)(=O)C=C2 | 0.9 µM | 0.9 µM | 0.8 µM |  |  |  |  |
| Cc1ccc2nc(-c3ccc(C#N)cc3)c(CC(=O)Nc3ccc4c(c3)S(=O)(=O)C=C4)n2c1 | 2.4 µM | 2 µM | 2.5 µM |  |  |  |  |
| O=C(Nc1ccc(C2CCCCC2)cc1)c1cc(-c2ccccc2)nc2ccccc12 | 5.9 µM | 10 µM | 5.8 µM |  |  |  |  |
| COc1ccn2c(CC(=O)Nc3ccc(-c4ccccc4)cc3)c(-c3ccccc3)nc2c1 | 3.5 µM | 10.5 µM | 3.2 µM |  |  |  |  |
| CCOC(=O)COc1ccc2c(C(=O)Nc3ccc(C4CCCCC4)cc3)cc(-c3ccccc3)nc2c1 | > 100 µM | > 100 µM | > 100 µM |  |  |  |  |
| COc1cccn2c(CC(=O)Nc3ccc4c(c3)S(=O)(=O)C=C4)c(-c3ccccc3)nc12 | 1.7 µM | 2.2 µM | 1 µM |  |  |  |  |

| Structure (SMILES) | IC50 (MGC-803) | IC50 (MDA-MB-231) | IC50 (A549) | inhibition in vivo at 15 mg/kg [1] | Activity [2] | half-life at 0.1 µM [3] | CLH [4] |
| --- | --- | --- | --- | --- | --- | --- | --- |
| COc1ccn2c(CC(=O)Nc3ccc4c(c3)S(=O)(=O)C=C4)c(-c3ccc(S(C)(=O)=O)cc3)nc2c1 | 6.4 µM | 5.8 µM | 5.8 µM |  |  |  |  |
| O=C(Nc1nnc(-c2ccco2)o1)c1cc(-c2ccccc2)nc2ccccc12 | 7.43 µM | 18.2 µM | 11.6 µM |  | Non-Toxic |  |  |
| O=C(O)COc1ccc2c(C(=O)NCc3ccc(C4CCCCC4)cc3)cc(-c3ccccc3)nc2c1 | > 100 µM | > 100 µM | > 100 µM |  |  |  |  |
| O=C(Cc1c(-c2ccc([N+](=O)[O-])cc2)nc2ccccn12)Nc1ccc2c(c1)S(=O)(=O)C=C2 | 5.2 µM | 6.5 µM | 5.4 µM |  |  |  |  |
| O=C(NCc1ccc(C2CCCCC2)cc1)c1cc(-c2ccccc2)nc2cc(O)ccc12 | 14.6 µM | 50 µM | 16.6 µM |  |  |  |  |
| COc1ccn2c(CC(=O)Nc3ccc4c(c3)S(=O)(=O)C=C4)c(-c3cccs3)nc2c1 | 1.3 µM | 1.4 µM | 1.1 µM |  |  |  |  |
| O=C(Cc1c(-c2ccccc2)nc2cc(-c3ccccc3)ccn12)Nc1ccc2c(c1)S(=O)(=O)C=C2 | 1.7 µM | 2.4 µM | 1.1 µM |  |  |  |  |
| COc1ccn2c(CC(=O)Nc3ccc(-c4ccco4)cc3)c(-c3ccccc3)nc2c1 | 2.5 µM | 10 µM | 6.6 µM |  |  |  |  |
| COc1ccc(-c2ccn3c(CC(=O)Nc4ccc5c(c4)S(=O)(=O)C=C5)c(-c4ccccc4)nc3c2)cc1 | 0.5 µM | 1 µM | 0.7 µM |  |  |  |  |
| COc1ccc2c(C(=O)Nc3ccc(C)cc3)cc(-c3ccccc3)nc2c1 | > 100 µM | > 100 µM | > 100 µM |  |  |  |  |
| COc1ccn2c(CC(=O)Nc3ccc(C4CCCCC4)cc3)c(-c3ccccc3)nc2c1 | 4.7 µM | 5.4 µM | 5.6 µM |  |  |  |  |
| CS(=O)(=O)c1ccc(-c2nc3ccccn3c2CC(=O)Nc2ccc3c(c2)S(=O)(=O)C=C3)cc1 | 6.9 µM | 6.4 µM | 7.5 µM |  |  |  |  |
| Cc1ccc2nc(-c3ccc(Cl)cc3)c(CC(=O)Nc3ccc4c(c3)S(=O)(=O)C=C4)n2c1 | 1.6 µM | 2 µM | 1.2 µM |  |  |  |  |
| Cc1ccn2c(CC(=O)Nc3ccc4c(c3)S(=O)(=O)C=C4)c(-c3ccccc3)nc2c1 | 1 µM | 1.6 µM | 0.7 µM |  |  |  |  |
| O=C(Cc1c(-c2ccccc2)nc2cc(Cl)ccn12)Nc1ccc2c(c1)S(=O)(=O)C=C2 | 1.3 µM | 1.1 µM | 0.7 µM |  |  |  |  |
| COc1ccc2c(C(=O)Nc3ccc(C(C)C)cc3)cc(-c3ccccc3)nc2c1 | > 100 µM | > 100 µM | > 100 µM |  |  |  |  |
| COc1ccn2c(CC(=O)Nc3ccc4c(c3)S(=O)(=O)C=C4)c(-c3ccccc3)nc2c1 | 1 µM | 1.2 µM | 0.6 µM |  |  | 10.1 min | 208.4 mL/min/g |
| COc1ccc(NC(=O)c2cc(-c3ccccc3)nc3cc(OC)ccc23)cc1 | > 100 µM | > 100 µM | > 100 µM |  |  |  |  |

More lines, main results first:

| IC50 (MGC-803) | IC50 (MDA-MB-231) | IC50 (A549) | Structure (SMILES) | inhibition in vivo at 15 mg/kg [1] | Activity [2] | half-life at 0.1 µM [3] | CLH [4] |
| --- | --- | --- | --- | --- | --- | --- | --- |
| 15.6 µM | 20.2 µM | 15.6 µM | COc1ccc2c(C(=O)Nc3ccc(-c4ccc(SC)cc4)cc3)cc(-c3ccccc3)nc2c1 |  |  |  |  |
| 5.6 µM | 2 µM | 5 µM | CN(CC(=O)N(Cc1ccc(C2CCCCC2)cc1)c1ccc(C(=O)O)c(O)c1)S(=O)(=O)c1c(F)c(F)c(F)c(F)c1F | 63.6% | Non-Toxic |  |  |
| 4.9 µM | 5.9 µM | 4.9 µM | COc1ccc2c(C(=O)Nc3ccc(C4CCCCC4)cc3)cc(-c3ccccc3)nc2c1 |  |  |  |  |
| 39.6 µM | > 100 µM | 40.9 µM | CCCCc1ccc(NC(=O)c2cc(-c3ccccc3)nc3cc(OC)ccc23)cc1 |  |  |  |  |
| 64.8 µM | > 100 µM | > 100 µM | COc1ccc2c(C(=O)Nc3ccc(-c4cccnc4)cc3)cc(-c3ccccc3)nc2c1 |  |  |  |  |
| > 100 µM | > 100 µM | > 100 µM | COc1ccc2c(C(=O)Nc3ccc(-c4ccc5cc[nH]c5c4)cc3)cc(-c3ccccc3)nc2c1 |  |  |  |  |
| 2.1 µM | 10.3 µM | 5.5 µM | COc1ccc2c(C(=O)Nc3ccc(-c4ccco4)cc3)cc(-c3ccccc3)nc2c1 |  |  |  |  |
| 4.8 µM | 5.3 µM | 4.3 µM | COc1ccc2c(C(=O)Nc3ccc(-c4cc5ccccc5o4)cc3)cc(-c3ccccc3)nc2c1 |  |  |  |  |
| 40.4 µM | 11.2 µM | 29.9 µM | COc1ccc2c(C(=O)Nc3ccc(-c4ccc(F)cc4)cc3)cc(-c3ccccc3)nc2c1 |  |  |  |  |
| > 100 µM | > 100 µM | > 100 µM | O=C(Nc1ccc(C2CCCCC2)cc1)c1cc(-c2ccccc2)nc2cc(O)ccc12 |  |  |  |  |
| > 100 µM | > 100 µM | > 100 µM | COc1ccc2c(C(=O)Nc3ccc(F)cc3)cc(-c3ccccc3)nc2c1 |  |  |  |  |
| > 100 µM | > 100 µM | > 100 µM | COc1ccc2c(C(=O)Nc3ccc(-c4ccc(C(C)C)cc4)cc3)cc(-c3ccccc3)nc2c1 |  |  |  |  |
| 50.4 µM | > 100 µM | > 100 µM | COc1ccc2c(C(=O)Nc3ccc(Cl)cc3)cc(-c3ccccc3)nc2c1 |  |  |  |  |
| > 100 µM | > 100 µM | > 100 µM | COc1ccc2c(C(=O)NCc3ccc(C4CCCCC4)cc3)cc(-c3ccccc3)nc2c1 |  |  |  |  |
| 15.5 µM | 25.5 µM | 21.4 µM | COc1ccc2c(C(=O)Nc3ccc(Br)cc3)cc(-c3ccccc3)nc2c1 |  |  |  |  |
| 5.8 µM | 21 µM | 4.9 µM | COc1ccc(-c2ccc(NC(=O)c3cc(-c4ccccc4)nc4cc(OC)ccc34)cc2)cc1 |  |  |  |  |
| > 100 µM | > 100 µM | > 100 µM | COc1ccn2c(C(=O)Nc3ccc(C4CCCCC4)cc3)c(-c3ccccc3)nc2c1 |  |  |  |  |
| 20.1 µM | > 100 µM | > 100 µM | O=C(NCc1ccc(C2CCCCC2)cc1)c1cc(-c2ccccc2)nc2ccccc12 |  |  |  |  |
| > 100 µM | > 100 µM | > 100 µM | O=C(O)COc1ccc2c(C(=O)Nc3ccc(C4CCCCC4)cc3)cc(-c3ccccc3)nc2c1 |  |  |  |  |
